# Measurements from different studies.
# Lines come from different studies, so protocols differ.
# Target: Aurora kinase B (AURKB, Homo sapiens, UniProt Q96GD4)
Compound,assay,setting,quantity,result
CC/C(=N\NC(=O)NCc1cccc(O)c1)c1ccc(O)c(C)c1O,"enzyme activity, inhibitor",0.1 µM,inhibition,2.9%
CN(C)C1CCN(CC#Cc2nn(C3CCCC3)c3nc(NCc4ccccc4)ncc23)C1 (centres unmarked),"enzyme activity, inhibitor, FRET",1 µM,inhibition,21%
O=C(Nc1cccc(Nc2ncc(Br)c(NCCc3cnc[nH]3)n2)c1)N1CCCC1,"enzyme activity, inhibitor, radiometric",1 µM,remaining activity,2%
C[C@H](c1cccc(C#N)c1)n1cc(Cl)cc(C(N)=O)c1=N,"cell-free assay, competition with immobilised ligand",1 µM,remaining binding,100%
Cc1cc(NC(=O)c2cccc3cc(-c4cccc5[nH]nc(N)c45)ccc23)ccc1F,"enzyme activity, inhibitor",0.1 µM,activity vs control,12%
CN(C(=O)c1ccccc1)c1cc(N(C)c2ccc3c(c2)CCc2ccc(C(=O)NCCN4CCOCC4)cc2C3=O)ccc1F,"cell-free assay, competition with immobilised ligand",1 µM,remaining binding,100%
Cc1ccc(NC(=O)c2ccc(C)c(C(F)(F)F)c2)cc1C#Cc1nn(C2CCC(O)CC2)c2ncnc(N)c12 (centres unmarked),"cell-free assay, inhibitor",10 µM,remaining signal,475%
CCN(CC)CCNC(=O)c1c(C)[nH]c(/C=C2\C(=O)Nc3ccc(F)cc32)c1C,cell-free assay,0.5 µM,remaining signal,48.7%
Cc1nn(CC(F)(F)F)cc1Nc1ncc(C2CC2)c(NCCCNC(=O)C2CCC2)n1,"enzyme activity, inhibitor, radiometric",1 µM,remaining activity,102%
N#CCCc1ccc2c(c1)-c1[nH]c3ccc([N+](=O)[O-])cc3c1CC(=O)N2,cell-free assay,0.5 µM,remaining signal,80%
CNc1cccc2cc(C(=O)Nc3ccc(C(=O)O)cc3)c(=O)[nH]c12,"enzyme activity, inhibitor",10 µM,inhibition,-8.1%
CCc1ccccc1C(=O)Nc1n[nH]c2c(C)c(F)c(C3C(C#N)=C(C)N(C)C(C)=C3C#N)cc12,"cell-free assay, competition with immobilised ligand",1 µM,remaining binding,88%
O=C1c2ccccc2-c2n[nH]c3cccc1c23,"enzyme activity, inhibitor",0.5 µM,activity vs control,14.9%
c1cc(CN2CCOCC2)cc(Nc2ncc(C3CC3)c(NCCc3c[nH]cn3)n2)c1,"enzyme activity, inhibitor, radiometric",1 µM,remaining activity,2%
CO[C@@H](C)c1c(Nc2ccc([C@@H](N(C)C(=O)C3CCS(=O)(=O)CC3)C(F)(F)F)cc2)cnc2cc(Cl)nn12,"cell-free assay, competition with immobilised ligand",1 µM,remaining binding,74%
COc1cc2nccc(Oc3ccc(NC(=O)c4c5n(n(-c6ccc(F)cc6)c4=O)CCCC5)cc3)c2cc1OC,"enzyme activity, inhibitor",0.1 µM,inhibition,60%
COc1cccc(CNC(=O)c2nc3scc(COCc4ccc(C(=O)O)cc4)c3c(=O)[nH]2)c1,"cell-free assay, competition with immobilised ligand",1 µM,remaining binding,71.3%
O=C(NCCCNc1nc(Nc2cccc(NC(=O)N3CCCC3)c2)ncc1C1CC1)C1CCC1,"enzyme activity, inhibitor, radiometric",1 µM,remaining activity,11%
CN(C)CC#Cc1ccc(OCCCc2sc(N3CCc4cccc(C(=O)Nc5nc6ccccc6s5)c4C3)nc2C(=O)O)c(F)c1,"cell-free assay, competition with immobilised ligand",1 µM,remaining binding,79%
O=C(CSc1nc2nccnc2c(=O)n1CCc1ccccc1)Nc1nccs1,"enzyme activity, inhibitor",10 µM,inhibition,6%
